Values after ≈ are worked out from the molar mass of the structure shown.

For series [1], the system named is Mus musculus. Kind of series: Toxicity in mouse up to 100 mg/kg administered via parenteral route. The class given is organism-based. Further details: dose 100 mg/kg. The following applies: in vivo. The method, boiled down:
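Groups of six mice received intraperitoneal doses of 10, 25, 50, 75 and 100 mg/kg, with propylene glycol as the vehicle control.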

Series [2] has as its system Plasmodium berghei. The experiment in a line: Antimalarial activity against Plasmodium berghei str. ANKA infected in Swiss albino mouse assessed as survival at 0.048 mmol/kg/day, po qd for 3 days by microscopic analysis relative to control. The class given is functional. The method, boiled down: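 P. berghei ANKA infected mice, 4-day suppressive test. Day 0: 0.2 ml of 2 x 10^7 parasitized erythrocytes given i.v. (donor blood, 20-30% parasitemia, diluted in saline). Oral dosing at 0.048 mmol/kg/day from 2 h post-infection, then days 1-3 at 24 h intervals. Vehicle 7% Tween, 3% ethanol in water. Five mice/group. Survival time recorded per mouse; mean compared with vehicle group.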

Series [3] deals with Plasmodium berghei. Kind of series: Antimalarial activity against Plasmodium berghei str. ANKA infected in Swiss albino mouse assessed as parasitemia at 0.048 mmol/kg/day, po qd […] by microscopic analysis relative to control. The series is classed as functional. The method, boiled down:
(§1)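 Four-day suppressive test. Mice were infected iv on day 0 with 0.2 ml of 2 × 10^7 P. berghei ANKA-parasitized erythrocytes from a donor mouse, diluted in saline. From 2 h post-infection they were dosed orally at 0.048 mmol/kg/day for days 0–3, five mice per group. The vehicle was 7% Tween and 3% ethanol in water. On day 4, Giemsa smears were scored over 5 fields of about 100 RBC each. Suppression was calculated relative to the vehicle group, taken as 100%.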

Series [4] in a line: Toxicity in po dosed mouse. The series is classed as organism-based. The following applies: in vivo. The method, boiled down: (§2)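 Male mice (26-32 g), six per group, fasted overnight and weighed. Compounds given orally as suspension in 1% gum acacia at 25, 50, 100, 200 and 300 mg/kg/day; vehicle control at up to 1 ml/100 g. Mortality recorded after 24 h; weight and deaths followed over 3 days post-dosing.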

For series [5], the system named is Plasmodium berghei. Kind of series: Antimalarial activity against Plasmodium berghei str. ANKA infected in Swiss albino mouse assessed as supression of parasitemia at 0.048 mmol/kg/day, po qd for 3 days by microscopic analysis relative to control. The series is classed as functional. The method, boiled down: as §1
The subject of series [6] is Mus musculus. The experiment in a line: Toxicity in mouse assessed as death at 25 to 300 mg/kg, po measured for 3 days. The class given is organism-based. Details: dose 25-300 mg/kg, route oral. The following applies: in vivo, 72 h. The method, boiled down:
as §2

The subject of series [7] is Leishmania aethiopica. Kind of series: Antileishmanial activity against promastigote stage of Leishmania aethiopica after 24 hrs by alamar blue staining-based […]. The class given is functional, organism-based. The method, boiled down: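 L. aethiopica promastigotes, 3 × 10^6 per well, given compounds from DMSO stocks in three-fold dilutions at 10 to 0.04 µg/ml (final DMSO ≤0.1%), in duplicate, at room temperature (21 ± 1 °C). Alamar blue (resazurin) was added after 24 h and absorbance read 48 h later at 540 and 630 nm. Negative control was parasites, medium and DMSO.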
(In general: Resazurin is reduced to fluorescent resorufin, in cell work by metabolically active cells.)

Series [8] concerns Mus musculus. Kind of series: Toxicity in mouse assessed as change in weight at 25 to 300 mg/kg, po measured for 3 days. The class given is organism-based. Details: dose 25-300 mg/kg, route oral. The following applies: in vivo, 72 h. The method, boiled down: as §2
In series [9] the test system is Leishmania aethiopica. Kind of series: Antileishmanial activity against amastigote stage of Leishmania aethiopica after 72 hrs by resazurin staining-based fluorescence assay. The class given is functional, organism-based. The method, boiled down:
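Axenic L. aethiopica amastigotes (50 µl of 2 × 10^7 cells/ml) exposed to serial dilutions at final 0.04–10 µg/ml for 72 h at 31 °C, humidified, 5% CO₂. Resazurin was added at 68 h and fluorescence read at 72 h (ex 530/em 590 nm). EC50 from sigmoidal dose–response fits, mean ± SD of triplicate experiments run in duplicate. Controls were medium alone and 1% DMSO.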

Series [10] concerns Plasmodium falciparum. Kind of series: Antiplasmodial activity against chloroquine-resistant Plasmodium falciparum RKL9 infected in human RBC assessed as effect on schizont maturation after 24 hrs by Geimsa staining-based assay. The class given is functional, organism-based. The following applies: RKL9, 24 h. The method, boiled down:
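P. falciparum RKL9 in continuous culture in human B(+) RBC, parasitemia adjusted to 1-1.5%, RPMI 1640 with 10% AB(+) serum. Two-fold serial dilutions, compounds in ethanol (final ≤0.5%), 24 h at 37 °C, duplicate wells. Schizonts per 100 asexual parasites counted on Giemsa smears; % schizont maturation inhibition = (1 − Nt/Nc) × 100.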

Series [11] relates to Leishmania aethiopica. The experiment in a line: Ratio of amphotericin IC50 to compound IC50 for promastigote stage of Leishmania aethiopica. The class given is functional.
Series [12] relates to Leishmania aethiopica. The experiment in a line: Ratio of miltefosine IC50 to compound IC50 for promastigote stage of Leishmania aethiopica. The series is classed as functional.

As usually defined, the IC50 is the concentration at which inhibition is half-maximal. For `O=C1CS/C(=N/N=C/c2cn(-c3ccc(Br)cc3)nc2-c2ccc([N+](=O)[O-])cc2)N1c1ccccc1`, the Activity entry in series [1] is reported as “Non-toxic”; in series [3], 2%; in series [5], 97.67%; in series [6], “Non-toxic”; in series [8] it was “Non-toxic”. The Survival in [2] stood at 16.44 days. The MTD in [4] is 300 mg/kg. Besides, the IC50 came out at 0.0224 µg/mL (≈ 0.0399 µM) in [7], 0.19 µg/mL (≈ 0.338 µM) in [9] and 39.2 nM in series [10].
Regarding `Cc1ccc(-n2cc(/C=N/N=C3/SCC(=O)N3c3ccccc3)c(-c3ccc([N+](=O)[O-])cc3)n2)cc1`, the Activity result in series [1] is given as “Non-toxic”; in [3] it was 3%; in series [5], 96.51%; in series [6], “Non-toxic”; in [8], “Non-toxic”. The Survival in series [2] is 16.62 days. For the same molecule, in series [4], the MTD was 300 mg/kg. Moreover, the figures for the IC50 in [7], in series [9] and in series [10] were 0.0201 µg/mL (≈ 0.0405 µM), 0.28 µg/mL (≈ 0.564 µM) and 40.2 nM, respectively.
Take `CC(=O)N(C1=NN(C(C)=O)C(c2cn(-c3ccc(Br)cc3)nc2-c2ccc([N+](=O)[O-])cc2)S1)c1ccccc1` (stereo unspecified): the Activity entry in [1] was “Non-toxic”; in [3] it was 12%; in series [5] it was 86.05%; in series [6], “Non-toxic”; in series [8], “Non-toxic”. The Survival in series [2] is 16.86 days. For the same molecule, the entries for the “Ratio IC50” value in series [11] and in [12] were 3 and 225, respectively. In series [4], this molecule had an MTD of 300 mg/kg. Moreover, the IC50 in [7] worked out at 0.0142 µg/mL (≈ 0.0235 µM); in series [9] it was 0.13 µg/mL (≈ 0.215 µM).
In the case of `CC(=O)N1N=C(c2ccccc2)CC1c1cn(-c2ccc(Br)cc2)nc1-c1ccc(C)cc1` (stereo unspecified), the Activity entry is on record as “Non-toxic” in series [1]; 3% in series [3]; 96.51% in series [5]; “Non-toxic” in series [6]; “Non-toxic” in series [8]. For the same molecule, the Survival in series [2] was 16.4 days. The same molecule showed an MTD in series [4] of 300 mg/kg. In addition, the IC50 in series [7] turned out to be 3.02 µg/mL (≈ 6.05 µM); in series [9] it was 2.77 µg/mL (≈ 5.55 µM); in [10], 36.8 nM.
In the case of `Cc1ccc(-n2cc(/C=N/NC(=S)Nc3ccccc3)c(-c3ccc([N+](=O)[O-])cc3)n2)cc1`, the Activity entry in series [1] was “Non-toxic”; in series [3] it was 5%; in series [5], 94.19%; in series [6], “Non-toxic”; in series [8] it was “Non-toxic”. Also, the Survival in series [2] worked out at 14 days. The MTD in [4] turned out to be 300 mg/kg. For the same molecule, the values for the IC50 in series [7], in [9] and in series [10] were 0.0241 µg/mL (≈ 0.0528 µM), 0.23 µg/mL (≈ 0.504 µM) and 37.8 nM, respectively.
On to `Cc1ccc(-c2nn(-c3ccc(Br)cc3)cc2/C=N/N=C2/SCC(=O)N2c2ccccc2)cc1`, for which the Activity result was “Non-toxic” in series [1]; 4% in series [3]; 95.35% in series [5]; “Non-toxic” in series [6]; “Non-toxic” in [8]. The Survival in series [2] was 16.86 days. For the same molecule, in [4], the MTD worked out at 300 mg/kg. In addition, the IC50 in series [7] was determined as 0.0341 µg/mL (≈ 0.0643 µM); in series [9] it was 0.32 µg/mL (≈ 0.603 µM); in series [10], 36.4 nM.
Consider `O=C(/C=C/c1cn(-c2ccc(Br)cc2)nc1-c1ccc([N+](=O)[O-])cc1)c1ccccc1`, for which the Activity result in series [1] is listed as “Non-toxic”; in [3], 3%; in [5] it was 96.51%; in [6] it was “Non-toxic”; in series [8], “Non-toxic”. Moreover, the Survival in series [2] was 16.22 days. For the same molecule, the MTD in series [4] came to 300 mg/kg. In addition, the IC50 stood at 1.08 µg/mL (≈ 2.28 µM) in series [7], 1.22 µg/mL (≈ 2.57 µM) in [9] and 38.8 nM in series [10].
On to `Cc1ccc(-c2nn(-c3ccc(C)cc3)cc2/C=N/N=c2/scc(-c3ccc(Br)cc3)n2-c2ccccc2)cc1`, for which the Activity entry in series [1] is listed as “Non-toxic”; in [3], 2%; in [5] it was 97.67%; in [6] it was “Non-toxic”; in series [8] it was “Non-toxic”. Moreover, the Survival in [2] turned out to be 16.84 days. In addition, the MTD in [4] was found to be 300 mg/kg. Also, the IC50 was 0.0311 µg/mL (≈ 0.0514 µM) in series [7], 0.3 µg/mL (≈ 0.496 µM) in series [9] and 41.8 nM in series [10].
Turning to `O=[N+]([O-])c1ccc(-c2nn(-c3ccc(Br)cc3)cc2/C=N/NC(=S)Nc2ccccc2)cc1`, the Activity result in series [1] is given as “Non-toxic”; in series [3] it was 5%; in [5], 94.19%; in series [6], “Non-toxic”; in series [8], “Non-toxic”. Besides, in series [2], the Survival is 14.84 days. In [4], this molecule registered an MTD of 300 mg/kg. Besides, the IC50 was 0.0214 µg/mL (≈ 0.041 µM) in series [7], 0.21 µg/mL (≈ 0.403 µM) in series [9] and 38.4 nM in [10].
For `O=[N+]([O-])c1ccc(-c2nn(-c3ccc(Br)cc3)cc2C2CC(c3ccccc3)=NN2)cc1` (stereo unspecified), the Activity result in series [1] is listed as “Non-toxic”; in [3], 4%; in series [5], 95.35%; in [6], “Non-toxic”; in series [8], “Non-toxic”. Besides, the Survival in series [2] is 17.6 days. The same molecule showed an MTD in [4] of 300 mg/kg. The IC50 in [7] worked out at 2.12 µg/mL (≈ 4.35 µM); in series [9], 1.11 µg/mL (≈ 2.27 µM); in series [10], 42 nM.

These data come from ChEMBL document CHEMBL3414483, “New heterocyclic hybrids of pyrazole and its bioisosteres: design, synthesis and biological evaluation as dual acting antimalarial-antileishmanial agents” (Eur J Med Chem, 2015).
